Screening data (PubChem BioAssay)
Diaphorase act = diaphorase activation or chemical reduction counter-screen; Diaphorase/resazurin coupled assay, resorufin fluorescence, 16 min; hits give high values; 1 = vehicle wells, 0 = NADH-free wells; activation factor at 20 µM; 190,000 compounds, 0.005% hits; AID 1229;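 active = diaphorase activity raised at least twofold by the compound at 20 µM; inactive = activation factor below 2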
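Material: Purified diaphorase enzyme from Clostridium kluyveri | Buffer or medium: 50 mM HEPES pH 7.4 with 4.542 mM MgCl2, 0.005% Tween 20 | Times: 16 min enzyme reaction, ambient temperature | Signal: Red resorufin fluorescence at 544/590 nm excitation/emission | Measure: Increased resorufin signal from activators or reducing compounds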
G6PDH counter = counter-screen for G6PDH assay hits: L. mesenteroides G6PDH inhibition | Purified L. mesenteroides G6PDH, diaphorase/resazurin coupled fluorescence, 45 min | inhibition, % at 5 µM | 200,000 compounds, 0.12% hits; in the data active = inhibition above about 50%
Diaph inh CS = inhibits diaphorase or chemically oxidizes, flagging diaphorase assay artifacts; diaphorase resazurin-to-resorufin fluorescence, NADH, 16 min; bacterial (C. kluyveri) enzyme, not human; inhibition, % at 20 µM; 190,000 compounds, 0.69% hits;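 active = primary screen inhibition at 20 µM above a set limit, cut at about 50% in these data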;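 note: plate controls were DMSO with full reaction for no effect and wells lacking NADH for full effect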
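controls = No-NADH positive control and DMSO neutral control | system = Clostridium kluyveri diaphorase enzyme | timing = reaction incubation of 16 min at room temperature | signal = resorufin fluorescence 544/590 nm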
FLuc inh counter = Photinus pyralis luciferase inhibition counter-screen; P08659; ATPLite firefly luciferase biochemical luminescence, 10 min; inhibition, % at 10 µM; 200,000 compounds, 1.5% hits; AID 1006;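 active = inhibition above about 50% when tested at 10 µM, limit read from the data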
Target sequence (P08659 whole entry, looked up): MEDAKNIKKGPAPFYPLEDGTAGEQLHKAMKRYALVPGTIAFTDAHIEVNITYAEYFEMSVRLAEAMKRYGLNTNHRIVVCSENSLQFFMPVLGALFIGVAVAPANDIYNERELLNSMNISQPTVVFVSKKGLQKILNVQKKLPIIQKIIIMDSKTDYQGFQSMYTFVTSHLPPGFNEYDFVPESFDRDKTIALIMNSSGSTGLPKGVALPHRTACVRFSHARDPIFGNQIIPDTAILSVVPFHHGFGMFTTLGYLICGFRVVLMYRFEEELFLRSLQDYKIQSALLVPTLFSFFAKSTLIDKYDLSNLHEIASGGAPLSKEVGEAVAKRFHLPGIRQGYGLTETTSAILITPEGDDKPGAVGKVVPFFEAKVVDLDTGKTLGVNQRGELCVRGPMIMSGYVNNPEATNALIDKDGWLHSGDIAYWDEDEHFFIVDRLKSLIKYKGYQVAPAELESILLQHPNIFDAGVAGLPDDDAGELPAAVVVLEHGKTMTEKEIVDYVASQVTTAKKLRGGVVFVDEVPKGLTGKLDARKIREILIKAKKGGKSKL
FLuc stim CS = firefly luciferase counter-screen for stimulation assays. P08659. ATPlite luciferase biochemical, luminescence, 10 min; 0 = ATP-free wells, 1 = DMSO control. activation factor at 10 µM. 200,000 tested, under 10 active;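 active = luciferase activation factor, scaled between plate controls, of at least 2 with compound at 10 µM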
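assay system = Luciferase/luciferin detection reagent, cell-free biochemical luciferase assay | also added = ATP substrate | times = 10 min post-reagent at room temperature | measured by = luminescence from luciferase reaction | measure = luciferase activation, seen as luminescence increase over controls | benchmarks = low control with PBS replacing ATP, high control enzyme plus ATP without compound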
* marks the source's active call; other numbers are inactive results. An excerpt weighted towards active compounds, which were near 2.3% of everything screened.

SMILES | Diaphorase act | G6PDH counter | Diaph inh CS | FLuc inh counter | FLuc stim CS
O=C(O)/C=C/C(=O)Nc1ccc(-c2ccccc2)cc1 | 1 | -4 | 4 | 53* | 0.5
Nc1c(C(O)(C(F)(F)F)C(F)(F)F)cc(C(O)(C(F)(F)F)C(F)(F)F)c2ccccc12 | 0.6 | 0 | 37 | -3 | 1
N#C/C(=N\Nc1ccc(F)cc1)C(=N)N1CCCCCC1 | 0.9 | 2 | 10 | 59* | 0.4
COCCNc1nc(-c2cc3ccccc3o2)cs1 | 0.9 | 9 | 10 | 62* | 0.4
CCOc1cccc(-c2nc3cc(C)ccc3o2)c1 | 0.8 | 2 | 24 | 68* | 0.3
COc1ccc(NC(=S)Nc2ccc3nccnc3c2)cc1 | 0.3 | 15 | 65* | 13 | 0.9
CCCn1c(/C=N/Nc2nc3ccccc3[nH]2)nc2ccccc21 | 0.8 | 2 | 16 | 10 | 0.9
CN(C)S(=O)(=O)c1cccc(C(=O)OCC(=O)NC2CCCc3ccccc32)c1 (configuration not stated) | 0.9 | 10 | 10 | 57* | 0.4
Nc1c(C(=O)NC2CCCC2)c2nc3ccccc3nc2n1N | 0.5 | 2 | 50* | 0 | 1
O=C1C(Cl)=C(Nc2ccccc2)C(=O)c2ccccc21 | 0.7 | 45 | 31 | -1 | 1
COc1ccc2c(c1OC)C(=O)N1c3ccccc3COC21 (configuration not stated) | 0.9 | -3 | 11 | 72* | 0.3
Cc1cccc(-c2nc3cc([N+](=O)[O-])ccc3o2)c1 | 1.1 | 9 | -15 | 18 | 0.8
CC(C)CCN(C(=O)Nc1ccccc1)C(C)c1cccs1 (configuration not stated) | 0.9 | 8 | 6 | 0 | 1
Clc1ccc(COc2cccc(CNCc3ccncc3)c2)cc1 | 0.9 | 9 | 5 | -5 | 1
CCCSc1cc(NCCOC(=O)CCC)c([N+](=O)[O-])c2nonc12 | 0.5 | -12 | 51* | -5 | 1.1
Cc1c(Cl)cccc1NC(=O)CCC(=O)NNC(=O)c1ccccc1Cl | 0.9 | 3 | 5 | -2 | 1
Cc1nc2cc(NC(=O)Nc3nccs3)ccc2n1C | 1 | 5 | -5 | 81* | 0.2
COc1ccc(C(=O)C2CCCN(C(=O)c3ccccc3C(C)=O)C2)cc1F (configuration not stated) | 1.1 | 10 | -14 | -5 | 1
CC1CCCCN1c1nnc(NC(=O)Cn2c(=O)oc3ccccc32)s1 (configuration not stated) | 0.4 | 7 | 62* | -7 | 1.1
COc1ccccc1/C=N/OC(=O)c1ccc(C)cc1 | 0.9 | 16 | 14 | 71* | 0.3
Cc1ccc2cc(C)c3nnc(SCC(=O)N4CCN(C(=O)c5ccco5)CC4)n3c2c1 | 0.5 | 6 | 51* | -6 | 1.1
O=C(Nc1ccc(N2CCOCC2)cc1)c1ccncc1 | 0.8 | 5 | 22 | 10 | 0.9
CCOc1ccc(NC(=O)COc2ccccc2)c([N+](=O)[O-])c1 | 1 | 3 | 2 | 59* | 0.4
Cc1cc2nc(-c3ccc(SCc4ccc(C(=O)O)cc4)nc3)[nH]c2cc1C | 0.9 | 9 | 14 | 18 | 0.8
N#Cc1ccc(/C=C/C(=O)c2ccco2)cc1 | 0.9 | 13 | 8 | 10 | 0.9
SMILES | Diaphorase act | G6PDH counter | Diaph inh CS | FLuc inh counter | FLuc stim CS
COC(=O)c1ccccc1NC(=O)C12CCC(C)(C(=O)O1)C2(C)C (configuration not stated) | 0.8 | 10 | 17 | -2 | 1
COc1cccc(C(=O)NCCSc2ccc(F)cc2)c1 | 0.4 | -1 | 56* | 2 | 1
COc1ccc(/C=N/Nc2ncnc(Cl)c2N)cc1OC | 0.8 | 0 | 19 | 16 | 0.8
CCc1cc(C(=O)NNC(=S)Nc2cccc(C)c2)cs1 | 1 | 13 | 1 | 51* | 0.5
O=C(c1nc2ccccn2c1CN1CCCC(OCc2ccccc2)C1)N1CCCC1 (configuration not stated) | 1.2 | 10 | -19 | -1 | 1
Cc1nnc(SCc2nc3sc4c(c3c(=O)[nH]2)CCCC4)[nH]c1=O | 0.8 | 14 | 15 | 3 | 1
CCOc1ccc(NC(=O)C(c2ccccn2)N(C(=O)CCl)c2ccc(OCC)cc2)cc1 (configuration not stated) | 0.5 | 8 | 54* | 5 | 0.9
O=C(NC1C(=O)NNC1c1ccccc1)c1ccccc1 (configuration not stated) | 0.8 | 3 | 16 | -2 | 1
